Measurements as given in ChEMBL document CHEMBL1128446, “Pyrazinoic acid esters with broad spectrum in vitro antimycobacterial activity” (1995).
Values after ≈ are worked out from the molar mass of the structure shown.

What was measured:
Type in all cases: functional
[1] = test system: Mycobacterium avium; assay: Minimum Inhibitory Concentration in clinical isolates against Mycobacterium avium complex 101
Summary of the method: (§1)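 Broth macrodilution in tubes of modified Middlebrook 7H10 broth (agar and malachite green omitted) with 10% OADC and 0.05% Tween 80 at pH 5.8. Cultures were grown 3 days at 37 °C on a rotary shaker, then diluted with 7H10 broth to 1 Klett unit/mL. Stocks were made in water or DMSO and filter-sterilised; 2-fold serial dilutions were tested. Tubes shaken 7–10 days at 37 °C, with a drug-free control. MIC = lowest concentration (μg/mL) with no visible turbidity.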

[2] = test system: Mycobacterium tuberculosis; assay: Minimum Inhibitory Concentration against Mycobacterium tuberculosis ATCC 35801; summary of the method: as §1
[3] = test system: Mycobacterium avium; assay: Minimum Inhibitory Concentration against clinical isolates of Mycobacterium avium complex ATCC 49601; summary of the method: as §1
[4] = test system: Mycobacterium tuberculosis; assay: Minimum Inhibitory Concentration against Mycobacterium tuberculosis ATCC 27294; summary of the method: as §1
[5] = test system: Mycobacterium kansasii; assay: Minimum Inhibitory Concentration against clinical isolates of Mycobacterium kansasii S
Summary of the method: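 Grown 3 days at 37 °C on a rotary shaker in modified Middlebrook 7H10 broth (agar and malachite green omitted) with 10% OADC and 0.05% Tween 80. Diluted to 1 Klett unit/mL. Tubes held serial 2-fold dilutions in 7H10 broth at pH 5.8, from stocks in water or DMSO, and were shaken at 37 °C for 7–10 days with a drug-free control. MIC was the lowest concentration with no visible turbidity.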

[6] = test system: Mycobacterium avium; assay: Minimum Inhibitory Concentration in clinical isolates against Mycobacterium avium complex ATCC 49601; summary of the method: as §1
[7] = Mycobacterium tuberculosis, ATCC 27294, read-out: MIC

| SMILES | MIC [1] [µg/mL] | MIC [2] [µg/mL] | MIC [3] [µg/mL] | MIC [4, 7] [µg/mL] | MIC [5] [µg/mL] | MIC [6] [µg/mL] | MIC [4] [µg/mL] |
| --- | --- | --- | --- | --- | --- | --- | --- |
| CCCCCCC(C)OC(=O)c1cnc(F)cn1 (centres undefined) | 32 (≈ 126 µM) | 4 (≈ 15.7 µM) | 64 (≈ 252 µM) | 2 (≈ 7.86 µM) | < 0.03 | – | – |
| CCCCCCCC(C)OC(=O)c1cnc(Cl)cn1 (centres undefined) | 32 (≈ 112 µM) | 0.5 (≈ 1.76 µM) | 32 (≈ 112 µM) | 1 (≈ 3.51 µM) | < 0.03 | – | – |
| CCCCCCCOC(=O)c1cnc(C)cn1 | 32 (≈ 135 µM) | 0.25 (≈ 1.06 µM) | 32 (≈ 135 µM) | 0.5 (≈ 2.12 µM) | 4 (≈ 16.9 µM) | – | – |
| CCCCOC(=O)c1cnc(Cl)cn1 | 64 (≈ 298 µM) | 0.5 (≈ 2.33 µM) | 128 (≈ 596 µM) | 0.25 (≈ 1.16 µM) | < 1 | – | – |
| CCCCCCCCC(C)(CCCC)OC(=O)c1cnc(Cl)cn1 (centres undefined) | > 64 | 16 (≈ 45.1 µM) | > 64 | 16 (≈ 45.1 µM) | 16 (≈ 45.1 µM) | – | – |
| CCCCCCCCCCOC(=O)c1cnccn1 | 32 (≈ 121 µM) | 0.25 (≈ 0.946 µM) | 8 (≈ 30.3 µM) | 0.5 (≈ 1.89 µM) | 0.25 (≈ 0.946 µM) | – | – |
| CCCCCCCCCOC(=O)c1cnc(C)cn1 | 64 (≈ 242 µM) | 1 (≈ 3.78 µM) | 32 (≈ 121 µM) | 1 (≈ 3.78 µM) | 2 (≈ 7.57 µM) | – | – |
| CCCCCCCCC(C)(C)OC(=O)c1cnc(Cl)cn1 | 64 (≈ 205 µM) | 1 (≈ 3.2 µM) | 64 (≈ 205 µM) | 0.125 (≈ 0.4 µM) | 1 (≈ 3.2 µM) | – | – |
| CCCCCCC(C)(C)OC(=O)c1cnc(Cl)cn1 | 64 (≈ 225 µM) | 4 (≈ 14 µM) | 64 (≈ 225 µM) | 0.25 (≈ 0.878 µM) | 1 (≈ 3.51 µM) | – | – |
| CCCCCCC(C)(CCCCCC)OC(=O)c1cnc(Cl)cn1 | > 64 | 0.5 (≈ 1.41 µM) | 16 (≈ 45.1 µM) | 0.25 (≈ 0.704 µM) | 2 (≈ 5.64 µM) | – | – |
| CCCCCC(C)OC(=O)c1cnc(Cl)cn1 (centres undefined) | 32 (≈ 125 µM) | 0.5 (≈ 1.95 µM) | 32 (≈ 125 µM) | 0.06 (≈ 0.234 µM) | < 0.125 | – | – |
| CCCCCCCCCC(C)(C)OC(=O)c1cnc(Cl)cn1 | 256 (≈ 783 µM) | 1 (≈ 3.06 µM) | 256 (≈ 783 µM) | 8 (≈ 24.5 µM) | 0.5 (≈ 1.53 µM) | – | – |
| CCCCCC(C)(CCCC)OC(=O)c1cnc(Cl)cn1 (centres undefined) | 256 (≈ 818 µM) | 8 (≈ 25.6 µM) | 256 (≈ 818 µM) | 4 (≈ 12.8 µM) | 16 (≈ 51.1 µM) | – | – |
| CCCCCCCCCCCOC(=O)c1cnc(Cl)cn1 | 16 (≈ 51.1 µM) | 0.5 (≈ 1.6 µM) | 8 (≈ 25.6 µM) | 0.25 (≈ 0.799 µM) | 0.06 (≈ 0.192 µM) | – | – |
| CCCCCCCCCCOC(=O)c1cnc(Cl)cn1 | 32 (≈ 107 µM) | 0.25 (≈ 0.837 µM) | 16 (≈ 53.5 µM) | 0.5 (≈ 1.67 µM) | 0.5 (≈ 1.67 µM) | – | – |
| CCCCCCCCCOC(=O)c1cnc(Cl)cn1 | 32 (≈ 112 µM) | 1 (≈ 3.51 µM) | 16 (≈ 56.2 µM) | < 0.03 | 0.125 (≈ 0.439 µM) | – | – |
| CCCCCCC(C)(CCCCC)OC(=O)c1cnc(Cl)cn1 (centres undefined) | > 64 | 8 (≈ 23.5 µM) | > 64 | 2 (≈ 5.87 µM) | 8 (≈ 23.5 µM) | – | – |
| COC(=O)c1cnc(F)cn1 | 64 (≈ 410 µM) | 8 (≈ 51.2 µM) | 64 (≈ 410 µM) | 4 (≈ 25.6 µM) | 8 (≈ 51.2 µM) | – | – |

| SMILES | MIC [1] [µg/mL] | MIC [2] [µg/mL] | MIC [3] [µg/mL] | MIC [4, 7] [µg/mL] | MIC [5] [µg/mL] | MIC [6] [µg/mL] | MIC [4] [µg/mL] |
| --- | --- | --- | --- | --- | --- | --- | --- |
| CCCCCC(CC)OC(=O)c1cnc(Cl)cn1 (centres undefined) | > 256 | 1 (≈ 3.69 µM) | 256 (≈ 945 µM) | 0.25 (≈ 0.923 µM) | 0.125 (≈ 0.462 µM) | – | – |
| Cc1cnc(C(=O)O)cn1 | 1020 (≈ 7410 µM) | 64 (≈ 463 µM) | – | 64 (≈ 463 µM) | 1020 (≈ 7410 µM) | > 1020 | – |
| O=C(Oc1c(Br)cc(Br)cc1Br)c1cnccn1 | 128 (≈ 293 µM) | 32 (≈ 73.2 µM) | 128 (≈ 293 µM) | 32 (≈ 73.2 µM) | 64 (≈ 146 µM) | – | – |
| O=C(O)c1cnc(Cl)cn1 | – | 64 (≈ 404 µM) | – | 64 (≈ 404 µM) | 64 (≈ 404 µM) | > 1020 | – |
| Cc1ccc(C(C)OC(=O)c2cnc(Cl)cn2)cc1 (centres undefined) | 256 (≈ 925 µM) | 1 (≈ 3.61 µM) | 16 (≈ 57.8 µM) | 1 (≈ 3.61 µM) | 1 (≈ 3.61 µM) | – | – |
| O=C(OCCc1ccc(Cl)cc1)c1cnc(Cl)cn1 | 16 (≈ 53.8 µM) | 32 (≈ 108 µM) | 8 (≈ 26.9 µM) | 2 (≈ 6.73 µM) | 0.5 (≈ 1.68 µM) | – | – |
| O=C(OC(c1ccccc1)c1ccccc1)c1cnc(Cl)cn1 | > 64 | 16 (≈ 49.3 µM) | > 64 | 16 (≈ 49.3 µM) | 8 (≈ 24.6 µM) | – | – |
| O=C(Oc1ccc(F)cc1)c1cnccn1 | 128 (≈ 587 µM) | – | – | 32 (≈ 147 µM) | 64 (≈ 293 µM) | 128 (≈ 587 µM) | 32 (≈ 147 µM) |
| CCCCCCCC(OC(=O)c1cnc(Cl)cn1)C(C)C (centres undefined) | > 256 | 2 (≈ 6.39 µM) | 256 (≈ 818 µM) | 0.5 (≈ 1.6 µM) | 0.25 (≈ 0.799 µM) | – | – |
| CCCCCCCC(C)(CCCC)OC(=O)c1cnc(Cl)cn1 (centres undefined) | > 256 | 8 (≈ 23.5 µM) | > 256 | 4 (≈ 11.7 µM) | 16 (≈ 46.9 µM) | – | – |
| CCCCCCCCOC(=O)c1cnc(Cl)cn1 | 16 (≈ 59.1 µM) | < 0.03 | 16 (≈ 59.1 µM) | 0.06 (≈ 0.222 µM) | < 0.03 | – | – |
| CCCCCOC(=O)c1cnc(Cl)cn1 | 32 (≈ 140 µM) | 0.25 (≈ 1.09 µM) | 32 (≈ 140 µM) | 0.06 (≈ 0.262 µM) | < 0.03 | – | – |
| COC(=O)c1cnc(Cl)cn1 | 256 (≈ 1480 µM) | 8 (≈ 46.4 µM) | 64 (≈ 371 µM) | 4 (≈ 23.2 µM) | 2 (≈ 11.6 µM) | – | – |
| CCCCCCCCCCCC(C)OC(=O)c1cnc(Cl)cn1 (centres undefined) | 256 (≈ 751 µM) | 0.5 (≈ 1.47 µM) | 32 (≈ 93.9 µM) | 2 (≈ 5.87 µM) | 0.06 (≈ 0.176 µM) | – | – |
| CCCCCCCCCC(C)OC(=O)c1cnc(Cl)cn1 (centres undefined) | 16 (≈ 51.1 µM) | 0.125 (≈ 0.4 µM) | 16 (≈ 51.1 µM) | 0.25 (≈ 0.799 µM) | 0.25 (≈ 0.799 µM) | – | – |
| C=CCOC(=O)c1cnc(Cl)cn1 | 64 (≈ 322 µM) | 1 (≈ 5.04 µM) | 64 (≈ 322 µM) | 1 (≈ 5.04 µM) | < 1 | – | – |
| NC(=O)c1cnccn1 [PYRAZINAMIDE] | > 2050 | 32 (≈ 260 µM) | – | 16 (≈ 130 µM) | 2050 (≈ 16600 µM) | > 2050 | – |
| O=C(O)c1cnccn1 [PYRAZINOIC ACID] | > 1020 | 32 (≈ 258 µM) | – | 32 (≈ 258 µM) | 256 (≈ 2060 µM) | > 1020 | – |
